This is an account of results in ChEMBL document CHEMBL4513216, “Probing the Open Global Health Chemical Diversity Library for Multistage-Active Starting Points for Next-Generation Antimalarials” (ACS Infect Dis, 2020).

This data set is described as follows: Toxicity liver stage against HepG2, at 10uM. Format: cell-based. The arrangement: test concentration 10 uM, cell line HepG2-A16-CD81EGFP. The conditions noted are these: human, HepG2-A16-CD81EGFP cells; read-out: INHIBITION
The method, boiled down:
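Uninfected HepG2-A16-CD81EGFP cells, 3 × 10^3 per well, 1536-well, plated on prespotted compound at 10 μM final, parasite-free screening media added to match infected plates; puromycin 10 μM positive, DMSO 0.5% negative; run in parallel with 48 h PbLuc assay at 37 °C, 5% CO2; viability by CellTiter-Glo luminescence, normalized to controls.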
Consider `O=C(c1ccno1)N1CCOC[C@H](Oc2ccc(C(F)(F)F)cc2)C1`, for which the cytotoxicity at 10 µM was found to be 1.48%. Turning to `Cc1nc(-c2ccoc2)n(CC(=O)N(C)CC(C)C)c1C`, the cytotoxicity at 10 µM is -4.5%.

Turning to `O=C1CCNc2ncc(-c3ccccc3Cl)cc2CN1C1CC1`, the cytotoxicity at 10 µM stood at 8.89%. Regarding `CCOC(=O)[C@@H]1[C@@H](c2ccccc2)CN2CCNC[C@H]12`, the cytotoxicity at 10 µM came to 3.8%. Take `COc1ccccc1C(=O)N1CC(=O)N(C2CCCCC2)CC(O)C1` (stereo unspecified): the cytotoxicity at 10 µM is -3.09%.

As to `O=S1(=O)CCC(S(=O)(=O)c2cccc(S(=O)(=O)N3CCCCCC3)c2)C1` (stereo unspecified), the cytotoxicity at 10 µM is -7.39%. For `COc1ccc(C)cc1NC(=O)Nc1cnc(N2CCOCC2)nc1`, the cytotoxicity at 10 µM is -9.67%. Then `Cc1ccc(N2CCN(C(=O)COc3nccc(C)n3)CC2)nn1`, with -25.1%; and `Cc1nnc(NC(=O)C(C)n2ncc(Br)c2C)s1` (stereo unspecified), with 1.81%; and `COCC(=O)N1CCOC(c2ccc(N(C)C)cn2)C1` (stereo unspecified), with -13.1%. Take `Cc1ncsc1CN1CC[C@H](O)[C@@H](n2cnc3c(N)ncnc32)CC1`: the cytotoxicity at 10 µM is -10.8%.

Take `COc1cc(F)ccc1NC(=O)NC(C)C(=O)NC(C)(C)C` (stereo unspecified): the cytotoxicity at 10 µM is -6.1%. As for `O=S(=O)(c1ccc(Cl)s1)N1CCCC(c2ncc[nH]2)C1` (stereo unspecified), the cytotoxicity at 10 µM worked out at 6.68%.

As for `Cc1cc(NC(=O)C2CCN(c3ncccc3C#N)CC2)no1`, the cytotoxicity at 10 µM was 3.54%. Then `O=C1CCCN1CCCN1CCCCC1Cn1cncn1` (stereo unspecified), with -0.358%; and `CC(C)COc1cncc(N2CCCN(c3ncccn3)CC2)n1`, with -2.38%. For `Cc1nn(C)c(C)c1CC(=O)N1CCCC(CNS(C)(=O)=O)C1` (stereo unspecified), the cytotoxicity at 10 µM amounted to 3.3%.

Turning to `NCC1(c2cccc(F)c2)CCOCC1`, the cytotoxicity at 10 µM was -7.87%. Turning to `O=C(NCc1nnc2n1CCC2)N(Cc1ccc(F)cc1)C1CC1`, the cytotoxicity at 10 µM is -5.31%. Take `CSCC(CCO)NC(=O)Nc1cc(F)ccc1C` (stereo unspecified): the cytotoxicity at 10 µM was -1.8%. Then `CN(Cc1ccc(C#N)cc1)Cn1nccc1-c1cccnc1`, with 8.4%.

Take `Cc1cccc(N2N=C(C(=O)NC(C)Cn3cccn3)CCC2=O)c1` (stereo unspecified): the cytotoxicity at 10 µM came to 0.479%. For `CCN1CCC(NC(=O)Cc2csc(C(C)(C)C)n2)CC1`, the cytotoxicity at 10 µM is -16.3%. Consider `CCOc1cc(NC(=O)N(C)Cc2ncnn2C)ccc1C`, for which the cytotoxicity at 10 µM amounted to 13.4%. On to `COC(=O)c1ccc(NC(=O)CCc2ccncc2)c(C)c1`, for which the cytotoxicity at 10 µM was 7.83%. On to `CC(OCC1CC1)C(=O)Nc1ncccc1I` (stereo unspecified), for which the cytotoxicity at 10 µM is 12.1%.

Turning to `O=C(NCc1cc[nH]n1)N1CCC(Oc2ccccc2Cl)CC1`, the cytotoxicity at 10 µM is 8.16%. Next, `CC(=O)N1CCO[C@@H]2CN(S(=O)(=O)C3CC3)C[C@@H]2C1`: -104%; `CCN(C(=O)c1ccc2nnc(C3CCN(C(C)=O)C3)n2c1)C(C)C` (stereo unspecified): -107%. On to `CN(C)CCNC(=O)CCC1CCN(C(=O)c2ccc(Cl)cc2O)CC1`, for which the cytotoxicity at 10 µM is -11.7%. As for `Cc1ccc(-c2nc(CN3C[C@@H](C)NC[C@@H]3C)c(C)o2)s1`, the cytotoxicity at 10 µM is -11.7%.

With `Cc1cc(N2CCN(Cc3ccsc3)C(CCO)C2)nc(N)n1` (stereo unspecified), the cytotoxicity at 10 µM is -7.3%.

On to `Cc1n[nH]c(SCCNC2CCN(c3nc4ccccc4s3)CC2)n1`, for which the cytotoxicity at 10 µM is -6.92%. Turning to `CCn1cnnc1CN(C)Cc1nc(-c2cc(OC)ccc2F)oc1C`, the cytotoxicity at 10 µM is -1.32%. For the molecule `CC(=O)c1ccc(N2CCCC(CO)(Cc3ccccc3F)C2)nc1` (stereo unspecified), the cytotoxicity at 10 µM was 8.59%. On to `Cc1nc(N2C[C@@H](CN3CCCN(C)CC3)[C@@H](CO)C2)c2ccsc2n1`, for which the cytotoxicity at 10 µM is -6.56%. As for `COc1ccnc(N2CCC(=O)N(CC3CC3)C(C(C)C)C2)n1` (stereo unspecified), the cytotoxicity at 10 µM came out at 1.73%. For `O=C(CCN1CCCO1)NC1CCCN(CC2CCCCC2)C1` (stereo unspecified), the cytotoxicity at 10 µM came out at 7.3%. For `c1ccc2c(c1)CC(N1CCCC(NCc3ccc4nonc4c3)C1)C2` (stereo unspecified), the cytotoxicity at 10 µM worked out at 5.6%. For `NC(=O)COc1ccc(CN2CCC(O)(CN3CCCCC3)C2)cc1Cl` (stereo unspecified), the cytotoxicity at 10 µM was -1.73%.

`NCCc1cccc(CN2CCN(c3cccc(Cl)c3)C(=O)C2)c1`: the cytotoxicity at 10 µM was -5.29%.

For the molecule `Cc1nc(CN(C)c2nccc(C(F)(F)F)n2)cs1`, the cytotoxicity at 10 µM was 1.15%. Then `COc1ccc(OC)c(C2CCN(C(=O)C3CCOCC3)C2)c1` (stereo unspecified), with 5.6%; and `CC(Nc1nccc(CCC(F)(F)F)n1)c1nc(-c2ccncc2)no1` (stereo unspecified), with 4.74%; and `CCCn1ccnc1-c1nccn1CCn1cnnc1`, with -3.53%. Consider `c1cnc(N2CCN(CCn3ccnc3-c3ccncc3)CC2)nc1`, for which the cytotoxicity at 10 µM was -3.25%. As for `COCC1CCN(c2nc(C(C)(C)C)nc3c2cnn3C)C1` (stereo unspecified), the cytotoxicity at 10 µM is -8.44%. For `Cc1nc(CCN)cc(N2CCCN(C(=O)c3ccco3)CC2)n1`, the cytotoxicity at 10 µM stood at 1.24%.

Regarding `CCCN1CCN(Cc2cc(Cl)cc(Cl)c2)[C@H]2CS(=O)(=O)C[C@H]21`, the cytotoxicity at 10 µM is -2.45%.

`Cc1nc(-c2ncc(C(=O)NCCNc3ncccc3C)c(O)n2)cs1`: the cytotoxicity at 10 µM is -0.153%. For `CN(C)C(C(=O)NCc1cc(C(C)(C)C)n[nH]1)c1ccc(F)cc1` (stereo unspecified), the cytotoxicity at 10 µM is -5.54%. Then `CCc1nnc(NCc2cccc(OC)c2OC)o1`, with 6.79%; and `CCOCCn1c(=O)[nH]c2cc(C(=O)N(C)CCc3cn[nH]c3)ccc21`, with -21.7%. `CC(=O)c1cc(CC(=O)NCc2ccc(CN(C)C)cc2)cs1`: the cytotoxicity at 10 µM was -11.3%. Then `CCc1nnc2n1CCN(Cc1cccc3c1OCCO3)C2`, with -7.42%; and `O=C(CC1C=CCC1)Nc1ncn(CC(=O)N2CCCCCC2)n1` (stereo unspecified), with -3.72%.

Consider `Cc1ccccc1CNC(=O)Cn1nc(-c2ccc(F)cc2)oc1=O`, for which the cytotoxicity at 10 µM was -7.63%. For `CC(=O)N(C)c1nc(CN2CCCC2c2cnn(C)c2)cs1` (stereo unspecified), the cytotoxicity at 10 µM was -16.1%.

For `Cc1cc(NC(=O)CN2CCCC2c2noc(C(C)C)n2)no1` (stereo unspecified), the cytotoxicity at 10 µM was -14.3%. `O=C(CCNc1ncccn1)N1CCCC(n2cccn2)C1` (stereo unspecified): the cytotoxicity at 10 µM was found to be 0.2%.

On to `Cn1cnnc1C1CCCN(C(=O)NCc2cc[nH]n2)C1` (stereo unspecified), for which the cytotoxicity at 10 µM was -6.73%. Next, `O=C1COc2cc(C(=O)NS(=O)(=O)c3ccccc3F)ccc2N1`: -4.79%; `O=C(c1ccc(Cl)o1)N1CCCN(Cc2cscn2)CC1`: -1.08%; `Cc1cccc(CNc2cc(C3CCCNC3)ccn2)n1` (stereo unspecified): 3.81%. Next, `COc1ccc(F)c(CN2CCC(c3cc(O)nc(C)n3)C2)c1` (stereo unspecified): 5.61%; `Cc1noc(C)c1CN1C[C@@H]2COC[C@H](C(=O)N3CCCCO3)[C@@H]2C1`: -1.98%; `Fc1cccc(N2C[C@H]3CCN(c4cccnc4)C[C@H]3C2)c1`: 15.4%.

Take `O=C(NCc1cnc2n1CCN(CC1CCOCC1)C2)c1ccno1`: the cytotoxicity at 10 µM was -101%. Consider `CN(C)c1nc(N2CCCC2)nc2c1CCN(Cc1nccn1C)CC2`, for which the cytotoxicity at 10 µM was -97.2%. As for `CCOC(=O)N1CCc2ccccc2C12CCNCC2`, the cytotoxicity at 10 µM was 1.15%.

For `Cc1nc(COCc2cnc3n2CCN(CC2CCC2)C3C)cs1` (stereo unspecified), the cytotoxicity at 10 µM was -5.63%.
